# High-throughput results: PubChem, several laboratories
# Jurkat NFkB inh – lowers PMA/ionomycin-induced NF-kB signal in Jurkat cells | PMA/ionomycin-induced NF-kB luciferase reporter, luminescence | inhibition, % at 4 µM | hit rate 0.53% among 330,000 | AID 435003; in the data active = inhibition above about 50%
# UPR XBP1 act – adaptive UPR (XBP1) activation. CHO-XBP1 luciferase reporter, IRE1-XBP1 UPR activation, luminescence; percent of tunicamycin response, DMSO as zero. activation, % at 20 µM. hit rate 0.33% among 330,000;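 active = versus positive control, 20 µM dose yields 30% or more activation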;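 note: 100% = tunicamycin at 10 µg/mL and 0% = DMSO only wells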
#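 Material: IRE1-XBP1 luciferase reporter CHO line / Quantity: one thousand reporter cells per well / Buffer or medium: F12 with 10% serum / Compound: 20 µM single concentration, DMSO 1% / Times: 6 h treatment, 37 °C / Detection: Steady-Glo luciferase glow luminescence, 10 min after reagent addition / Benchmarks: tunicamycin high, DMSO low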
# CHOP inh – blocks CHOP induction under ER stress. inhibition, % at 10 µM. CHO-K1 CHOP-promoter luciferase, tunicamycin-induced, 15-18 h. AID 2732. hit rate 3.8% among 220,000;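 active = compounds that reduced the stress-induced luciferase reporter signal by more than about 70% of percent inhibition, limit read from the data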;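 note: 0% = tunicamycin plus vehicle and 100% = wells without tunicamycin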
# CHOP UPR activ – apoptotic UPR (CHOP) activation. CHO-CHOP luciferase reporter, luminescence; percent of tunicamycin response over DMSO baseline. activation, % at 10 µM. hit rate 0.34% among 330,000. AID 449763;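 active = at 10 µM dose, activation of 40% or more, normalized to positive control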;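 note: 100% = tunicamycin at 10 µg/mL and 0% = DMSO alone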
#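 System: CHO-CHOP luciferase reporter cell line | Buffer or medium: F12 medium containing 10% fetal bovine serum | Doses: One dose, 10 µM in 0.5% DMSO | Times: 6 h compound exposure at 37 °C after overnight seeding | Signal: Luciferase luminescence | Read-out: % activation vs tunicamycin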
# 697 NFkB inh – inhibitors of the PMA/ionomycin-induced NF-kB reporter in 697 B cells; 697 B-cell NF-kB luciferase reporter, 16 h; inhibition, % at 4 µM; hit rate 0.33% among 330,000; in the data active = inhibition above about 35%
# Starred values were filed as active, the others as inactive; x = no result shown. This excerpt belongs to a sample that is enriched for hits.
SMILES,Jurkat NFkB inh,UPR XBP1 act,CHOP inh,CHOP UPR activ,697 NFkB inh
CCn1c(SCC(=O)Nc2cc(C)on2)nc2sc3c(c2c1=O)CCCC3,-7,-3,107*,-1,-3
CCOC(=O)C1=C(C)Nc2nc3ccccc3n2C1c1ccccc1 (centres undefined),3,2,78*,3,-30
O=C(CN1C(=O)NC2(CCCC2)C1=O)OCc1cc(=O)n2cc(Br)ccc2n1,3,-1,-2,-1,8
CCN(CC)C(=O)C1CCCN(Cc2ccc(F)c(F)c2)C1 (centres undefined),0,-1,86*,-1,-1
COc1ccc(OCC(=O)Nc2cccc(-c3nc4ccccc4o3)c2)cc1,-29,0,75*,2,-10
Cc1ccc2c(c1)c1c3n2CCN(C(=O)CN2CCN(C)CC2)C3CCC1 (centres undefined),1,-1,12,3,-6
